Compound activity: PubChem, The Scripps Research Institute Molecular Screening Center
Rows were chosen to be rich in hits. Some 1.8% of all compounds tested hit in one or more screens of this group.
TLR9-MyD88 block – blocks human TLR9 binding to MyD88; Q9NR96+Q99836; CHO BLA complementation TLR9-MyD88, CCF4 FRET ratio; inhibition, % at 4.98 µM; hit rate 0.21% among 340,000; AID 504734;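 active = inhibition above the mean over all tested compounds plus 3 SD, cut at about 21% in these data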
MC4R ag barr – human MC4R agonism via beta-arrestin; P32245; U2OS MC4R beta-arrestin complementation, luminescence; percent of melanotan II response, DMSO zero; activation, % at 8.9 µM; hit rate 0.98% among 360,000; AID 540308;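 active = activation above a per-plate cutoff, the mean activation of sample wells on that plate plus 3 SD, cut at about 8% in these data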
TLR4 MyD88 comp – inhibitors of human TLR4-MyD88 binding; O00206+Q99836; HeLa CL3-4 TLR4/MyD88 BLA complementation, FRET ratio; inhibition, % at 8.4 µM; hit rate 0.18% among 200,000; AID 861; in the data active = inhibition above about 25%
Target sequence (O00206 whole entry, looked up): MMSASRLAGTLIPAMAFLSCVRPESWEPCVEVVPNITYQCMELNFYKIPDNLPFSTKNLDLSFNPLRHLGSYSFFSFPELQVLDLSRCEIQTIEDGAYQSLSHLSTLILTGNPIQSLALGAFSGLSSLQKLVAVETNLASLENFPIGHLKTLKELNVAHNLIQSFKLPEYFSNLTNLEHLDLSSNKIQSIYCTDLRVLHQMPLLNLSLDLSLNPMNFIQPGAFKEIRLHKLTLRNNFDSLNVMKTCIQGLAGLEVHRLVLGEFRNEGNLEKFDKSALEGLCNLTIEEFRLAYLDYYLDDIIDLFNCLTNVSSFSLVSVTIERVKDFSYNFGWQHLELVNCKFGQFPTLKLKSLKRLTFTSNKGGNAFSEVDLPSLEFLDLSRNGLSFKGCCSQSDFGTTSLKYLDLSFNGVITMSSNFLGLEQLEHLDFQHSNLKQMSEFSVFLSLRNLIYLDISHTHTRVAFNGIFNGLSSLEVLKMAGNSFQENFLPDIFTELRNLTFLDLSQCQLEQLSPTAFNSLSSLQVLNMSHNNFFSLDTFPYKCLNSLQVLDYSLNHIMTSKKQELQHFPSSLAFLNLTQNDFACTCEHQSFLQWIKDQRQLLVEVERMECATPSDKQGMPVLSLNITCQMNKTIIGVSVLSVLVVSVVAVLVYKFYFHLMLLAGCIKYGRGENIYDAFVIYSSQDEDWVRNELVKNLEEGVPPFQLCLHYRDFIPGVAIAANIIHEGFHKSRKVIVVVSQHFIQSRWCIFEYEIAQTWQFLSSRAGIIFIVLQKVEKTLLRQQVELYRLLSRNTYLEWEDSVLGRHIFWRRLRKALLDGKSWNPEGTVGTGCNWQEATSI
Target sequence (Q99836 whole entry, looked up): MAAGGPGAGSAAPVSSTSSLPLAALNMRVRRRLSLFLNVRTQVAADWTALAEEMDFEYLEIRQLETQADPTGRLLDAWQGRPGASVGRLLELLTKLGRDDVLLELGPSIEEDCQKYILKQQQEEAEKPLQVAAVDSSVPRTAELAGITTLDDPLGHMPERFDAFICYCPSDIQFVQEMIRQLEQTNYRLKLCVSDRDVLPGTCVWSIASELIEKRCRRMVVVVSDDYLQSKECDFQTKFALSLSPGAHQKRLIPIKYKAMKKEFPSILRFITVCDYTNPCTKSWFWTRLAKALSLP
MC4R antagonist – antagonists of human melanocortin 4 receptor (MC4R); P32245; MC4R-expressing cells, MTII-stimulated cAMP, LANCE TR-FRET; inhibition, % at 6.5 µM; hit rate 0.48% among 360,000; AID 540295;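 active = inhibition above its plate's cutoff, the mean of tested wells on that plate plus 3 SD, cut at about 29% in these data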
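system = U2OS cells with stable human MC4R expression | also added = Melanotan II challenge after compound preincubation | dosing = one concentration, 6.5 µM nominal | incubation = compound 30 min, challenge 1 h, detection 1 h | measured by = TR-FRET with Eu-cAMP and labeled anti-cAMP, 671 nm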
NOD2 RIPK2 PPI – inhibitors of human NOD2-RIPK2 interaction; hit rate 0.38% among 360,000; CHO BLA complementation NOD2-RIPK2, CCF4 ratio; inhibition, % at 4.98 µM; O43353; AID 624267; in the data active = inhibition above about 21%
TLR9-MyD88 conf – TLR9-MyD88 interaction inhibition, confirmation; shares compounds with TLR9-MyD88 block; CHO TLR9/MyD88 BLA complementation, CCF4 FRET ratio; inhibition, % at 4.98 µM; hit rate 51% among 680; AID 540250;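 active = mean inhibition across three repeats above about 21% taken from the earlier screen, limit read from the data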;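 also: blue over green emission ratio reports constitutive TLR9 MyD88 association via BLA complementation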
BLA nonselective – counter-screen for TLR9-MyD88 inhibitors: non-selective beta-lactamase inhibitors. inhibition, % at 4.98 µM. shares compounds with TLR9-MyD88 block. hit rate 7% among 680. CHO-BLA cells, CCF4 FRET ratio, BLA reporter;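 active = mean inhibition above a 50% cutoff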;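 also: counterscreen of TLR9-MyD88 hits on CMV-driven BLA in CHO-K1 cells; higher means less blue over green ratio so more BLA blockade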
TLR9 CHO tox – counter-screen for TLR9-MyD88 inhibitors: cytotoxicity in CHO cells; shares compounds with TLR9-MyD88 block; hit rate 39% among 680; luminescence; AID 588336; inhibition, % at 4.98 µM; in the data active = inhibition above about 11%
Of the large screens only hits and unclear results are named; the others gave an inactive call (follow-up assays come after a bar, where shown).

CCOC(=O)[C@H]1[C@H]2COc3ccc(C)cc3[C@@H]2N2C(=O)CN(Cc3ccco3)C(=O)[C@@]12C	TLR9-MyD88 block 22 (no result: TLR4 MyD88 comp) | TLR9-MyD88 conf inactive | BLA nonselective inactive | TLR9 CHO tox inactive
Cc1ccc(NC(C(=O)c2ccccc2)c2ccccc2)cc1 (centres undefined)	none (no result: TLR4 MyD88 comp)
O=C1C=CC(=O)N1c1ccc2c(c1)C(NC(=O)C(F)(F)F)c1ccccc1-2 (centres undefined)	TLR9-MyD88 block 30, MC4R antagonist 71 (no result: TLR4 MyD88 comp) | TLR9-MyD88 conf 36 | BLA nonselective inactive | TLR9 CHO tox 98
Cc1ccc(N2C(=O)NC(NS(=O)(=O)c3ccc(C)cc3)(C(F)(F)F)C2=O)cc1 (centres undefined)	TLR9-MyD88 block 21 (no result: TLR4 MyD88 comp) | TLR9-MyD88 conf inactive | BLA nonselective inactive | TLR9 CHO tox inactive
CCOc1cc(C2NN=C(c3ccc(C)cc3)S2)ccc1O (centres undefined)	TLR9-MyD88 block 21 | TLR9-MyD88 conf inactive | BLA nonselective inactive | TLR9 CHO tox inactive
CCC(=O)OCCNc1cc(Sc2nccn2C)c2nonc2c1[N+](=O)[O-]	TLR9-MyD88 block 24 | TLR9-MyD88 conf 69 | BLA nonselective inactive | TLR9 CHO tox 101
CN(C)c1ccc(NC2=C(Cl)C(=O)c3ccccc3C2=O)cc1	TLR9-MyD88 block 25 | TLR9-MyD88 conf 23 | BLA nonselective inactive | TLR9 CHO tox 19
COc1ccc(N=Cc2sc(O)c3ccccc23)cc1	TLR9-MyD88 block 22 | TLR9-MyD88 conf 21 | BLA nonselective inactive | TLR9 CHO tox inactive
CCOC(=O)C1CCCN(C(=O)CCNS(=O)(=O)c2cc(Br)cnc2N)C1 (centres undefined)	none (no result: TLR4 MyD88 comp)
CCOC(=O)[C@H]1[C@H]2COc3cc(OC)ccc3[C@@H]2N2C(=O)CN(Cc3ccc(OC)cc3)C(=O)[C@@]12C	none (no result: TLR4 MyD88 comp)
O=C(CSc1nc(O)cc(=O)n1-c1ccccc1)NCc1ccccc1	TLR9-MyD88 block 21 | TLR9-MyD88 conf inactive | BLA nonselective inactive | TLR9 CHO tox inactive
CC(=O)c1ccc(OCCCC(=O)OCC(=O)N2CCN(S(=O)(=O)c3ccc(C)cc3C)CC2)cc1	none (no result: TLR4 MyD88 comp)
COc1ccc(O)c(/C=N/NC(=S)Nc2cccnc2)c1	TLR9-MyD88 block 29 | TLR9-MyD88 conf inactive | BLA nonselective inactive | TLR9 CHO tox 17
CCOc1ccccc1NC(=O)c1nc(S(=O)(=O)Cc2cccc(C)c2)ncc1Cl	none (no result: TLR4 MyD88 comp)
CC1CN(c2ccc(NC(=O)c3ccco3)cc2C(=O)O)CC(C)O1 (centres undefined)	none (no result: TLR4 MyD88 comp)
Cc1ccccc1NC(=O)Cc1c[nH]c2ccccc12	none (no result: TLR4 MyD88 comp)
Cc1cc2nc3c(=O)n(C4CCCCC4)c(=O)[nH]c3nc2cc1N	TLR9-MyD88 block 28 | TLR9-MyD88 conf inactive | BLA nonselective inactive | TLR9 CHO tox inactive
Cc1cc(C)c(CN2CCC(CO)(CCOc3ccccc3)CC2)cc1C	none
Cc1[nH]c2ccccc2c1C(=O)NS(=O)(=O)Nc1ccc(Cl)cc1	none
CCNC(=S)N=Nc1c(O)[nH]c2ccc([N+](=O)[O-])cc12	none
COc1cc(NC(=O)Cn2ncc(Cl)c(Cl)c2=O)c(C)cc1[N+](=O)[O-]	TLR9-MyD88 block 21 | TLR9-MyD88 conf 23 | BLA nonselective inactive | TLR9 CHO tox 98
COC(=O)c1cn[nH]c1NC(=S)Nc1ccc(Cl)c(Cl)c1	TLR9-MyD88 block 22 | TLR9-MyD88 conf inactive | BLA nonselective inactive | TLR9 CHO tox inactive
Cc1ccc(C)c(OCC(=O)Nc2ccc(C(=O)O)cc2NC(=O)COc2cc(C)ccc2C)c1	none (no result: TLR4 MyD88 comp)
Cc1ccc(NC2CCCN(C(=O)c3ccoc3)C2)cc1C (centres undefined)	none (no result: TLR4 MyD88 comp)
Cc1c(Cl)cccc1NC(=O)CN1CCN(CCN=CC2=C(O)CC(c3ccccc3)CC2=O)CC1 (centres undefined)	none
COc1ccc(S(=O)(=O)N2CCCCC2)cc1NC(=O)c1ccc([N+](=O)[O-])o1	TLR9-MyD88 block 22 | TLR9-MyD88 conf inactive | BLA nonselective inactive | TLR9 CHO tox 22
CC(C)CC(N)c1csc(NC(=O)NCCc2ccccc2)n1 (centres undefined)	none (no result: TLR9-MyD88 block, TLR4 MyD88 comp)
CC(C(=O)Nc1ccccc1-c1ccccc1)N(C)Cc1nc2ccccc2c(=O)[nH]1 (centres undefined)	none
O=C(C1=NN(c2ccccc2)C2C(=O)N(c3ccc(Cl)cc3)C(=O)C12)c1ccccc1 (centres undefined)	TLR9-MyD88 block 30 | TLR9-MyD88 conf 25 | BLA nonselective inactive | TLR9 CHO tox inactive
Cc1cc(C)c2c(=O)n(CC(=O)Nc3cccc(F)c3)sc2n1	none (no result: TLR4 MyD88 comp)
CN1CCN(CCCNC(=O)c2ccc(/C=C3\Sc4ccccc4N(Cc4ccc(F)cc4)C3=O)cc2)CC1	none
Oc1c(N=Nc2ccccn2)ccc2ccccc12	TLR9-MyD88 block 24 | TLR9-MyD88 conf inactive | BLA nonselective inactive | TLR9 CHO tox 99
COc1cc(/C=N/NC(=O)c2ccc([N+](=O)[O-])cc2Cl)cc(Br)c1O	TLR9-MyD88 block 34 | TLR9-MyD88 conf inactive | BLA nonselective inactive | TLR9 CHO tox inactive
COC1C=CC=C(C)C(=O)NC2=CC(=O)C(N)=C(CC(C)CC(OC)C(O)C(C)C=C(C)C1OC(N)=O)C2=O (centres undefined)	TLR9-MyD88 block 24 (no result: TLR4 MyD88 comp) | TLR9-MyD88 conf inactive | BLA nonselective inactive | TLR9 CHO tox 85
O=C(c1ccco1)N1N=C(c2ccco2)CC1c1ccc(Cl)cc1Cl (centres undefined)	none (no result: TLR4 MyD88 comp)
C=CCn1nc2n(c1=O)-c1ccccc1SC2	TLR9-MyD88 block 23 (no result: TLR4 MyD88 comp) | TLR9-MyD88 conf inactive | BLA nonselective inactive | TLR9 CHO tox inactive
CN1C/C(=C/c2ccncc2)C(=O)/C(=C/c2ccncc2)C1	none (no result: TLR4 MyD88 comp)
Cc1cccc(N2C(=O)/C(=C\c3ccc(OC(F)F)cc3)c3ccccc3C2=O)c1	TLR9-MyD88 block 50 | TLR9-MyD88 conf 45 | BLA nonselective inactive | TLR9 CHO tox inactive
Cc1ccc(C)c2nc3sc(C(=O)N4CCOCC4)c(N)c3cc12	TLR9-MyD88 block 22 | TLR9-MyD88 conf inactive | BLA nonselective inactive | TLR9 CHO tox 26
Cc1nn(-c2ccccc2)c(N2CCCC2)c1/C=N/NC(=S)Nc1ccc(F)cc1	none (no result: TLR4 MyD88 comp)
CC(=O)Nc1cc(C)ns1	none (no result: TLR4 MyD88 comp)
COc1ccc(N=Cc2c(O)c3ccccc3n2C(C)=O)cc1	none (no result: TLR4 MyD88 comp)
CC(C)N(CCC(=O)c1ccc2ccccc2c1)Cc1ccccc1	TLR9-MyD88 block 21 (no result: TLR4 MyD88 comp) | TLR9-MyD88 conf inactive | BLA nonselective inactive | TLR9 CHO tox 49
CN(C)CCCN(C(=O)CCc1ccccc1)c1nc2c(F)cccc2s1	none
CCCCN(CCCC)c1nc2ccccc2nc1C(C#N)C(=O)NCCCOC (centres undefined)	TLR9-MyD88 block 40 | TLR9-MyD88 conf inactive | BLA nonselective inactive | TLR9 CHO tox inactive
